MITF TRPM1 HTS – activators of MITF-driven TRPM1 promoter reporter, primary screen, cell-based, SK-MEL-5, luciferase, single point; SK-MEL-5 TRPM1-promoter luciferase, 24 h; % of positive control, neutral wells = 0; activation, % at 12.5 µM; 0.75% of 300,000 active;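 active = mean activation of at least 80% with every replicate also reaching 80%; inconclusive = mean reaches 80% but some replicate falls short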;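 note: 0% = neutral control wells and 100% = parthenolide positive control wells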
esBAF inh – Bmi1 luciferase reporter increase in mESCs, primary screen, esBAF inhibitor project, mouse ES cells, Bmi1 luciferase knock-in, single point | 24 h; 100% = twice the neutral-well signal | reporter increase, % at 12.5 µM | 2% of 350,000 active; in the data active = activation above about 40%; inconclusive = no clear call, values can overlap the other calls;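 note: 0% = median of the plate's neutral control wells and 100% = double that signal; a rise in the Bmi1 reporter signal indicates esBAF inhibition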
Wnt act – Wnt/beta-catenin pathway activators, primary screen, cell-based, plate reader, single point; Wnt/beta-catenin reporter cell assay, activator; activation, % at 9.35 µM; 1.2% of 300,000 active; in the data active = activation above about 30%, passing the limit was not always enough; inconclusive = no clear call, values can overlap the other calls;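 note: 0% = neutral control wells and 100% = positive control wells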
Vif imaging – HIV Vif self-association inhibitors, primary screen, imaging, HEK293T, single point; HEK293T cells, Vif self-association by quenched fluorescence, 24 h; inhibition, % at 7.49 µM; 0.35% of 340,000 active; AID 602346, 2012; in the data active = inhibition above about 50%, passing the limit was not always enough; inconclusive = no clear call, values can overlap the other calls; inactive = below about 31%
XiGFP reactiv – activators of inactive X chromosome reactivation, primary screen, imaging, XiGFP fibroblasts, GFP high-content imaging, set 2; activation, % at 7.58 µM; AID 743238, 2013; 0.055% of 360,000 active; XiGFP mouse fibroblasts, % GFP-positive cells imaging, 3 d; cells co-treated with 5-aza-dC sensitizer; scaled so ellipticine positive control = 100%;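 active = mean normalized replicate activation at least 10% and every replicate at or above 10%; inconclusive = only one of the two criteria met; inactive = mean below 10% and not all replicates reach 10%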;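 note: 0% = median of on-plate neutral control wells and 100% = ellipticine 6 µM median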
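Material: XiGFP fibroblasts, SV40-immortalized; Buffer or medium: DMEM containing 5-aza-dC; Compound dosing: single point; Times: 3 days compound exposure.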
* marks the source's active call; other numbers are inactive results; i = inactive; ? = inconclusive; / = no result given. Only some compounds are listed: those with a hit (about 2.6% of all), similar ones and a draw of the others.

SMILES	MITF TRPM1 HTS	esBAF inh	Wnt act	Vif imaging	XiGFP reactiv
CCOC(=O)c1oc2ccccc2c1NC(=O)c1cccc(OC)c1	25.2	-10.1	-6.3	-3.7	/
Cc1cccc(C(=O)Nc2cccc(Br)c2)c1[N+](=O)[O-]	-3.3	/	-0.2	-0.9	0.1
O=C(COc1ccc(Cl)cc1Cl)NC(=O)NC1CCCC1	126.6*	48.0*	21.0	3.9	-0.1
CCOC(=O)C1(Cc2ccccc2)CCN(Cc2csc(C(C)=O)c2)CC1	6.5	-5.5	-0.5	119.0*	0.1
COc1cc(/C=C(/C#N)C(=O)NC(C)c2ccccc2)cc(OC)c1O (configuration not stated)	8.6	9.0	-1.1	54.0*	0.0
C[C@H](CO)N1C[C@H](C)[C@@H](CN(C)Cc2cccc(F)c2)Oc2ncc(C#C[C@@H](C)O)cc2C1=O	/	-0.7	/	/	0.0
O=C(Nc1ccc(Cl)cc1)N[C@H]1CC[C@@H](CCNC(=O)c2cc(Cl)cc(Cl)c2)O[C@@H]1CO	/	/	/	/	0.1
Fc1cccc(/C=N/Nc2ccccn2)c1	97.5*	/	16.2	1.7	0.0
COc1cccc(S(=O)(=O)Nc2ccc3c(c2)OC[C@H](C)N(C(=O)Cc2cccnc2)C[C@@H](C)[C@@H](OC)CN(C)C3=O)c1	/	-4.3	/	/	0.0
Clc1cc(Cl)c2nc(N3CCCCC3)sc2c1	69.8	52.9*	59.8*	-2.3	/
O=C(COc1ccc(F)c(Cl)c1)NC(=O)NC1CCCC1	/	8.0	-2.2	/	0.0
O=C(c1ccc(F)cc1)N1CC2(C1)[C@@H](c1ccccc1)[C@@H](CO)N2Cc1ccccn1	/	/	/	/	0.0
O=C(C1CCC1)N1CC2(C1)[C@H](c1ccccc1)[C@H](CO)N2Cc1cccnc1	/	/	/	/	0.0
COc1ccc(-c2noc(N3CCC(C(=O)Nc4ccccc4F)CC3)n2)cc1	/	-32.2	1.0	1.9	-0.1
COc1ccccc1OCCNC(=O)c1ccc(Br)cc1	37.7	56.0*	13.2	-6.6	0.0
CC(=O)c1cccc(NC(=S)NC(=O)c2cccc(C)c2)c1	108.5*	/	28.6	-0.4	0.0
CC1CC(C)CN(c2ccc(-n3cnnn3)cc2[N+](=O)[O-])C1 (configuration not stated)	-27.8	-14.1	/	-0.4	/
COc1cccc(/C=C2\SC(N3CCCC(C)C3)=NC2=O)c1OC (configuration not stated)	65.2	72.6*	3.0	-5.9	0.0
O=C(N/N=C/c1ccc([N+](=O)[O-])cc1)c1cccs1	/	/	38.2*	3.8	-0.1
O=C(C1CC12CCCC2)N1CCC(CO)(Cc2ccccc2Cl)CC1 (configuration not stated)	5.1	/	56.2*	3.2	0.3
O=c1c2cccc(Cl)c2nc2n1Cc1ccccc1-2	/	/	39.1*	-0.6	0.4
Cc1ccc(S(=O)(=O)Nc2ccc3c(c2)C(=O)N([C@@H](C)CO)C[C@H](C)[C@@H](CN(C)C(=O)Nc2ccc(C(F)(F)F)cc2)OCCCC[C@H](C)O3)cc1	/	-2.1	/	/	0.1
O=C(CC(SCCO)c1ccc2c(c1)OCO2)c1cccs1 (configuration not stated)	88.2*	84.0*	41.9*	-0.3	/
CCOC(=O)c1sc(Nc2ccccc2)nc1C	94.2*	77.5*	/	1.9	/
CO[C@H]1CN(C)C(=O)c2cc(NC(=O)NC3CCCCC3)ccc2OC[C@H](C)N(C)C[C@@H]1C	/	1.0	/	/	0.0
SMILES	MITF TRPM1 HTS	esBAF inh	Wnt act	Vif imaging	XiGFP reactiv
Cc1cccnc1NC(=S)NC(=O)c1oc2ccccc2c1C	60.5	73.8*	25.4	-2.4	0.0
O=C(Nc1ccc(CN2CCOCC2)cc1)c1ccc2ccccc2c1	73.9	60.7*	2.2	-11.2	-0.1
CN(C)CC(=O)N1[C@H](C#N)[C@H](c2ccccc2-c2ccc(C(=O)N(C)C)cc2)[C@H]1CO	/	/	/	/	0.0
COc1cccc(NC(=O)c2ccc(OC(F)(F)F)cc2)c1	107.2*	71.7*	37.1*	-5.1	0.0
COc1ccc(CN(C)C[C@@H]2Oc3c(NS(=O)(=O)c4cn(C)cn4)cccc3C(=O)N([C@H](C)CO)C[C@H]2C)cc1	/	2.7	/	/	0.2
C[C@H]1CCCCO[C@@H](CN(C)Cc2ccccc2)[C@@H](C)CN([C@@H](C)CO)C(=O)c2cc(NC(=O)C3CCCCC3)ccc2O1	/	-7.4	/	/	-0.2
COc1ccc(C(=O)/C=C/c2cn(CN3CCN(C)CC3)c3ccccc23)cc1	95.0*	51.4*	/	-1.4	/
N/C(=N\OC(=O)C1CCCCC1)c1ccncc1	13.6	/	/	6.3	0.0
CO[C@@H]1CN(C)C(=O)c2cc(NC(=O)C3CCCC3)ccc2OC[C@H](C)N(C(=O)CC2CC2)C[C@H]1C	/	-0.9	/	/	0.1
CNC[C@H]1Oc2c(NC(C)=O)cccc2C(=O)N(C)C[C@@H]1C	/	/	/	/	0.1
O=C(Nc1ccc2ccccc2c1)c1cccnc1	66.5	33.6	/	18.9	/
CC(C)C(=O)Nc1nc2cc3c(cc2s1)OCO3	/	68.0*	29.3	4.4	-0.3
Nc1ccc(-c2c3ccc(=O)cc-3oc3cc(O)ccc23)c(C(=O)O)c1	6.1	0.0	/	72.8*	/
C=CCn1c(O)c(N=Nc2ccccc2O)c2ccccc21	-4.8	-1.0	3.4	i	1.6
CC(C)NC(=O)N1[C@@H]2CN(C(=O)Nc3cccc(Cl)c3)c3ccccc3[C@@H]2[C@@H]1CO	/	3.2	/	/	0.2
Cc1cccc(C(=O)OCC(=O)c2c(C)[nH]c3ccccc23)c1O	81.6*	72.8*	37.1*	-18.0	0.0
CCOC(=O)c1sc(NC(=O)Nc2ccc(Cl)cc2)nc1C	/	61.3*	39.3*	-4.8	/
Cc1cccc(CNC(=O)c2ccc3nc(Cc4ccccc4F)oc3c2)n1	?	-1.0	22.8	/	0.1
CCc1nc2c(sc3nc4c(cc32)COC(C)(C)C4)c(=O)n1CCN(CC)CC	1.7	-3.1	-1.6	-2.7	0.1
O=C(C1CC1)N1C[C@H]2[C@@H](c3ccccc31)[C@H](CO)N2Cc1ccccc1Cl	/	-6.2	/	/	0.0
COc1cccc(/C=N/NC(=O)c2cnn(-c3ccccc3)c2N)c1	50.1	59.6*	7.9	4.9	0.1
O=C(c1ccccc1)c1cccc(NC(=O)c2ccco2)c1	48.8	65.7*	/	/	/
CCN(CC)CCN(C(=O)c1ccc2ncsc2c1)c1nc2cc3c(cc2s1)OCO3	18.8	54.5*	21.5	4.0	0.0
NCCCCCC(=O)Nc1ccncc1	0.2	/	-1.0	59.9*	0.1
Fc1ccccc1C1CC(c2ccco2)=Nc2ccccc2S1 (configuration not stated)	-7.6	11.1	34.9*	-2.2	/
O=C(COc1ccccc1Cl)NC(=O)NC1CCCC1	97.0*	24.2	/	-3.6	/
CCc1c(C(=O)Nc2ccc(C)c(C)c2)[nH]c(C)c1C(C)=O	88.5*	70.8*	11.8	-7.6	0.0

Assay outcomes deposited in PubChem by Broad Institute.
